Data reported in ChEMBL document CHEMBL1129970, “Biologically active conformer of the effector region of human C5a and modulatory effects of N-terminal receptor binding determinants on activity” (J Med Chem, 1997).

Key:
Homo sapiens [1] = organism: Homo sapiens; assay: Relative potency of peptide for human fetal artery was determined; type: functional
Method in brief: (§1)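 Human fetal artery smooth muscle contraction; full dose–response curves for recombinant human C5a or each peptide in the same tissue preparation. EC50 is the concentration giving 50% of the maximal response, read relative to the C5a maximum. pD2 = −log EC50 (M), averaged per peptide ± SE. Log potency ratio pD2(C5a) − pD2(peptide) is computed within each experiment. Relative potency = antilog(−Δ) × 100.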

Homo sapiens [2] = organism: Homo sapiens; assay: Spasmogenic activity was measured by the ability to induce smooth muscle contraction in human fetal artery; type: functional, Muscle tissue; method in brief: as §1
Homo sapiens [3] = organism: Homo sapiens; assay: Tested for the ability to stimulate beta-glucuronidase release from human polymorphonuclear cells (PMN) (n=4); type: functional
Method in brief: (§2)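 Human PMNs pretreated with cytochalasin B (5 μg/mL, 10 min, 37 °C), then 10⁶ cells stimulated for 60 min at 37 °C. β-Glucuronidase in the supernatant is assayed with 0.01 M p-nitrophenyl β-D-glucuronide (0.1 M acetate, pH 4, 18 h) in triplicate. Reaction stopped with glycine pH 10 and read at 415 nm. pD2 is taken from dose–response curves against the C5a EC50. Efficacy is given relative to C5a maximum (100%).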

Homo sapiens [4] = organism: Homo sapiens; assay: Log potency ratio [pD2(C5a)-pD2(peptide)] was determined in human polymorphonuclear cells (PMN) (n=4); type: functional; method in brief: as §2
Homo sapiens [5] = organism: Homo sapiens; assay: Relative potency of peptide to stimulate beta-glucuronidase release from human polymorphonuclear cells (PMN) (n=4); type: functional; method in brief: as §2
Homo sapiens [6] = organism: Homo sapiens; assay: Maximum efficacy relative to C5a (100%) for human polymorphonuclear cells (PMN) was determined (n=4); type: functional; method in brief: as §2
[7] = Selectivity of peptide was determined from antilog[pD2(fetal artery)-pD2 (PMN enzyme release)] (n=7); type: functional
Method in brief: (§3)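 Selectivity = antilog[pD2(fetal artery) − pD2(PMN β-glucuronidase release)]. pD2 values come from full dose–response curves in each assay, each generated alongside C5a.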

Homo sapiens [8] = organism: Homo sapiens; assay: Log potency ratio [pD2(C5a)-pD2(peptide)] was determined in human fetal artery; type: functional; method in brief: as §1
[9] = Selectivity of peptide was determined from antilog[pD2(fetal artery)-pD2 (PMN enzyme release)] (n=12); type: functional; method in brief: as §3
[10] = Selectivity of peptide was determined from antilog[pD2(fetal artery)-pD2 (PMN enzyme release)] (n=10); type: functional; method in brief: as §3
Homo sapiens [11] = organism: Homo sapiens; assay: Effective concentration to induce smooth muscle contraction in human fetal artery; type: functional; details: Muscle tissue; method in brief: as §1
Homo sapiens [12] = organism: Homo sapiens; assay: Effective concentration to stimulate beta-glucuronidase release from human polymorphonuclear cells (PMN) (n=5); type: functional; method in brief: as §2
Homo sapiens [13] = organism: Homo sapiens; assay: Log potency ratio [pD2(C5a)-pD2(peptide)] was determined in human polymorphonuclear cells (PMN) (n=5); type: functional; method in brief: as §2
Homo sapiens [14] = organism: Homo sapiens; assay: Relative potency of peptide to stimulate beta-glucuronidase release from human polymorphonuclear cells (PMN) (n=5); type: functional; method in brief: as §2
Homo sapiens [15] = organism: Homo sapiens; assay: Tested for the ability to stimulate beta-glucuronidase release from human polymorphonuclear cells (PMN) (n=5); type: functional; method in brief: as §2
Homo sapiens [16] = organism: Homo sapiens; assay: Maximum efficacy relative to C5a (100%) for human polymorphonuclear cells (PMN) was determined (n=5); type: functional; method in brief: as §2
[17] = Selectivity of peptide was determined from antilog[pD2(fetal artery)-pD2 (PMN enzyme release)] (n=11); type: functional; method in brief: as §3
Homo sapiens [18] = organism: Homo sapiens; assay: Effective concentration to stimulate beta-glucuronidase release from human polymorphonuclear cells (PMN) (n=4); type: functional; method in brief: as §2
Homo sapiens [19] = organism: Homo sapiens; assay: Tested for inhibition of binding of [125I]C5a to intact human polymorphonuclear cells (PMN) (n=3); type: functional
Method in brief: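 Competition binding on freshly isolated intact human PMNs (0.25 × 10⁶) with 20 pM [¹²⁵I]C5a plus unlabeled C5a or peptide. Buffer is 50 mM HEPES, 1 mM CaCl₂, 5 mM MgCl₂, 0.5% BSA. Incubation 60 min at 4 °C, then filtration, ice-cold washes and gamma counting, triplicates. Nonspecific binding defined with 1 mM peptide or 100 nM C5a. Relative affinity = antilog[−(log IC50 C5a − log IC50 peptide)] × 100. The potency/binding ratio is EC50 divided by the binding IC50.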

SMILES	Potency (Homo sapiens [1])	pD2 (Homo sapiens [2])	pD2 (Homo sapiens [3])	Mean log concentration ratio (Homo sapiens [4])	Potency (Homo sapiens [5])	C5a max (Homo sapiens [6])	Mean log concentration ratio (Homo sapiens [8])	EC50 (Homo sapiens [11])	other results
CSCC[C@H](NC(=O)[C@@H]1CCCN1C(=O)[C@H](CCCCN)NC(=O)[C@H](Cc1ccccc1)NC(=O)[C@H](CO)NC(=O)[C@H](Cc1ccc(O)cc1)NC(=O)CCCCCNC(=O)[C@H](Cc1c[nH]c2ccccc12)NC(=O)[C@@H](N)CC(=O)O)C(=O)N1CCC[C@H]1C(=O)N[C@@H](CC(C)C)C(=O)N[C@H](C)C(=O)N[C@@H](CCCN=C(N)N)C(=O)O	8.5%	6.96	5.14	2.3	0.5%	173%	0.91	–	Selectivity [7]: 66
CSCC[C@H](NC(=O)[C@@H]1CCCN1C(=O)[C@H](CCCCN)NC(=O)[C@H](Cc1ccccc1)NC(=O)[C@H](CO)NC(=O)[C@H](Cc1ccc(O)cc1)NC(=O)CCCCCNC(=O)[C@H](CCCCN)NC(=O)CNC(=O)[C@H](CCCCN)NC(=O)CNC(=O)[C@@H](N)CCCCN)C(=O)N1CCC[C@H]1C(=O)N[C@@H](CC(C)C)C(=O)N[C@H](C)C(=O)N[C@@H](CCCN=C(N)N)C(=O)O	10%	6.98	5.18	2.2	0.6%	173%	0.99	–	Selectivity [9]: 63
CSCC[C@H](NC(=O)[C@@H]1CCCN1C(=O)[C@H](CCCCN)NC(=O)[C@H](Cc1ccccc1)NC(=O)[C@H](CO)NC(=O)[C@H](Cc1ccc(O)cc1)NC(=O)[C@H](CCCCN)NC(=O)CNC(=O)[C@H](CCCCN)NC(=O)CNC(=O)[C@@H](N)CCCCN)C(=O)N1CCC[C@H]1C(=O)N[C@@H](CC(C)C)C(=O)N[C@H](C)C(=O)N[C@@H](CCCN=C(N)N)C(=O)O [listing 1 of 2 here]	6.2%	6.81	5.4	2.05	0.9%	198%	1.2	–	Selectivity [10]: 26
CSCC[C@H](NC(=O)[C@@H]1CCCN1C(=O)[C@H](CCCCN)NC(=O)[C@H](Cc1ccccc1)NC(=O)[C@H](CO)NC(=O)[C@H](Cc1ccc(O)cc1)NC(=O)CCCCCNC(=O)[C@H](Cc1c[nH]c2ccccc12)NC(=O)[C@@H](N)CCCCN)C(=O)N1CCC[C@H]1C(=O)N[C@@H](CC(C)C)C(=O)N[C@H](C)C(=O)N[C@@H](CCCN=C(N)N)C(=O)O [listing 1 of 2 here]	–	–	–	–	–	–	–	100 nM	EC50 (Homo sapiens [12]): 2500 nM
CSCC[C@H](NC(=O)[C@@H]1CCCN1C(=O)[C@H](CCCCN)NC(=O)[C@H](Cc1ccccc1)NC(=O)[C@H](CO)NC(=O)[C@H](Cc1ccc(O)cc1)NC(=O)CCCCCNC(=O)[C@H](Cc1c[nH]c2ccccc12)NC(=O)[C@@H](N)CCCCN)C(=O)N1CCC[C@H]1C(=O)N[C@@H](CC(C)C)C(=O)N[C@H](C)C(=O)N[C@@H](CCCN=C(N)N)C(=O)O [listing 2 of 2 here]	14%	7.11	–	–	–	–	0.86	–	Mean log concentration ratio (Homo sapiens [13]): 1.72; Potency (Homo sapiens [14]): 1.9%; pD2 (Homo sapiens [15]): 5.6; C5a max (Homo sapiens [16]): 134%; Selectivity [17]: 32
CSCC[C@H](NC(=O)[C@@H]1CCCN1C(=O)[C@H](CCCCN)NC(=O)[C@H](Cc1ccccc1)NC(=O)[C@H](CO)NC(=O)[C@H](Cc1ccc(O)cc1)NC(=O)[C@H](CCCCN)NC(=O)CNC(=O)[C@H](CCCCN)NC(=O)CNC(=O)[C@@H](N)CCCCN)C(=O)N1CCC[C@H]1C(=O)N[C@@H](CC(C)C)C(=O)N[C@H](C)C(=O)N[C@@H](CCCN=C(N)N)C(=O)O [listing 2 of 2 here]	–	–	–	–	–	–	–	200 nM	EC50 (Homo sapiens [18]): 3900 nM
CSCC[C@H](NC(=O)[C@@H]1CCCN1C(=O)[C@H](CCCCN)NC(=O)[C@H](Cc1ccccc1)NC(=O)[C@H](CO)NC(=O)[C@H](Cc1ccc(O)cc1)NC(=O)CCCCCN)C(=O)N1CCC[C@H]1C(=O)N[C@@H](CC(C)C)C(=O)N[C@H](C)C(=O)N[C@@H](CCCN=C(N)N)C(=O)O	–	–	–	–	–	–	–	70 nM	IC50 (Homo sapiens [19]): 5500 nM; EC50 (Homo sapiens [18]): 3100 nM
